{
  "source": "ChEMBL document CHEMBL1156469",
  "about": "(2007)",
  "key": {"Osteoblast [1]": {"tested_on": "Osteoblast", "experiment": "Reversal of increase in ER.DNA complex in rat primary osteoblast cells at 1 uM by RT-PCR in presence of PP2", "format": "functional, cell-based"}, "MC3T3-E1 [2]": {"tested_on": "MC3T3-E1", "experiment": "Reversal of induction in ER.DNA complex in mouse MC3T3-E1 cells at 1 uM by RT-PCR in presence of tamoxifen", "format": "functional, cell-based", "outline": "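BMP-2 promoter quantified by real-time PCR (45 cycles, 61 °C anneal), reported as IP-to-input Ct ratio. DN-Src by 3 μg vector, PP2 at 10 μM; ICI182780 and tamoxifen at indicated concentrations.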"}, "Osteoblast [3]": {"tested_on": "Osteoblast", "experiment": "Effect on transforming growth factor beta 3 gene expression in rat primary osteoblast cells assessed as expression ratio of treated to untreated control by microarray analysis", "format": "functional", "outline": "(§1)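 Resveratrol-treated and vehicle-treated primary osteoblasts were profiled on a mouse osteogenesis-focused cDNA array (GEArray Q series) built to track gene expression during osteogenic differentiation. Each gene's signal in treated cells was expressed as a ratio to untreated control.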"}, "Osteoblast [4]": {"tested_on": "Osteoblast", "experiment": "Effect on vascular cell adhesion molecule 1 gene expression in rat primary osteoblast cells assessed as expression ratio of treated to untreated control by microarray analysis", "format": "functional", "outline": "(§2)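 GEArray Q series Mouse Osteogenesis cDNA array profiling osteogenic-differentiation genes in treated versus vehicle-treated primary osteoblasts.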"}, "[5]": {"target": "T1, Alkaline phosphatase (Mus musculus) (UniProt Q9EQ79)", "T1 sequence (whole entry)": "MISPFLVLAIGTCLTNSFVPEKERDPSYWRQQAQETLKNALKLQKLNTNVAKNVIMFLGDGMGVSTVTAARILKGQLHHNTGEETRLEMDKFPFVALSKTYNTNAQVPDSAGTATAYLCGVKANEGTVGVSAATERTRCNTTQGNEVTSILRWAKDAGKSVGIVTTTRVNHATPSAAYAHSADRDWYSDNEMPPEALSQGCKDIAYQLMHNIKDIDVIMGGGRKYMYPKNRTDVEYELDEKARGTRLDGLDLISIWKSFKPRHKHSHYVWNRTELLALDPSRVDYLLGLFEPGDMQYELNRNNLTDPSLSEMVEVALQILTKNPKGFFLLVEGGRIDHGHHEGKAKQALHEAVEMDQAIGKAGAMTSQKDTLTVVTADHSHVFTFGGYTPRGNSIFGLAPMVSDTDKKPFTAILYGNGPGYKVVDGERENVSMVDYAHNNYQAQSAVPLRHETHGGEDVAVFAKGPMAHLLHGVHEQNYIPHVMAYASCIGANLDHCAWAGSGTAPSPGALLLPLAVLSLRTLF", "experiment": "Inhibition of induction of ALP activity in mouse MC3T3-E1 cells at 1 uM after 48 hrs in presence of noggin", "format": "cell-based"}, "[6]": {"target": "T2, Estrogen receptor (Mus musculus) (UniProt P19785)", "T2 sequence (whole entry)": "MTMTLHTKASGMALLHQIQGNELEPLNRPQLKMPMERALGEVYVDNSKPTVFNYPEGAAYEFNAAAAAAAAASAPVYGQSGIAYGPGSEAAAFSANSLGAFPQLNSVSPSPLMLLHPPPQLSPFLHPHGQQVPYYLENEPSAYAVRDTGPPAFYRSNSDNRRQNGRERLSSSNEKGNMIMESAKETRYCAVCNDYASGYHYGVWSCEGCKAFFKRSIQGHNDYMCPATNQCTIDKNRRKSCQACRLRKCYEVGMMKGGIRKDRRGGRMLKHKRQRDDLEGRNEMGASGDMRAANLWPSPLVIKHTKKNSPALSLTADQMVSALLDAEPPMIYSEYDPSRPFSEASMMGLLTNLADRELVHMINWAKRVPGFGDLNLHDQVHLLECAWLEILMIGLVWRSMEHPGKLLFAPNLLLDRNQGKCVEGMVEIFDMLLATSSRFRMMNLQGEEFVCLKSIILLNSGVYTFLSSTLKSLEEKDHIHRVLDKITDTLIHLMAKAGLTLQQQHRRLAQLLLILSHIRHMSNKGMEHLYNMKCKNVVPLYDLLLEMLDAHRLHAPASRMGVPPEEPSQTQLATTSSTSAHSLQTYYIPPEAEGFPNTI", "experiment": "Reversal of increase in DNA-binding activity of ERalpha in nuclear extracts of mouse MC3T3-E1 cells by electrophoretic mobility shift assays in presence of PP2", "format": "cell-based", "outline": "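Nuclear extracts of MC3T3-E1 cells. ER-binding probe [α-32P]dCTP end-labeled, 20-min binding at room temperature, 5-fold unlabeled competitor where used. Complexes resolved on 5% nondenaturing PAGE in Tris-borate-EDTA pH 8.3, then autoradiography.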"}, "[7]": {"experiment": "Reversal of increase in BMP2 expression in mouse MC3T3-E1 cells expressing small interfering RNA for FOXA1 protein at 1 uM by Western blot", "format": "functional, cell-based"}, "Osteoblast [8]": {"tested_on": "Osteoblast", "experiment": "Effect on scavenger receptor B2 gene expression in rat primary osteoblast cells assessed as expression ratio of treated to untreated control by microarray analysis", "format": "functional", "outline": "as §1"}, "[9]": {"experiment": "Reversal of induction in nuclear translocation of ERalpha in mouse MC3T3-E1 cells transfected with dominant-negative mutant Src expression vector at 1 uM", "format": "functional, cell-based", "outline": "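Src phosphorylation, ERα nuclear translocation and BMP-2 protein analysed by Western blot with ECL detection. Three independent experiments.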"}, "MCF7": {"tested_on": "MCF7", "experiment": "Antiproliferative activity against human MCF7 cells at 1 uM by flow cytometry", "format": "functional, cell-based", "outline": "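Proliferation was measured by DNA flow cytometry. Incubations were run in triplicate across three separate experiments, and values are means ± S.D.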"}, "[10]": {"target": "Alkaline phosphatase (Rattus norvegicus) (UniProt Q9JKS8)", "sequence (Q9JKS8 as listed by the source)": "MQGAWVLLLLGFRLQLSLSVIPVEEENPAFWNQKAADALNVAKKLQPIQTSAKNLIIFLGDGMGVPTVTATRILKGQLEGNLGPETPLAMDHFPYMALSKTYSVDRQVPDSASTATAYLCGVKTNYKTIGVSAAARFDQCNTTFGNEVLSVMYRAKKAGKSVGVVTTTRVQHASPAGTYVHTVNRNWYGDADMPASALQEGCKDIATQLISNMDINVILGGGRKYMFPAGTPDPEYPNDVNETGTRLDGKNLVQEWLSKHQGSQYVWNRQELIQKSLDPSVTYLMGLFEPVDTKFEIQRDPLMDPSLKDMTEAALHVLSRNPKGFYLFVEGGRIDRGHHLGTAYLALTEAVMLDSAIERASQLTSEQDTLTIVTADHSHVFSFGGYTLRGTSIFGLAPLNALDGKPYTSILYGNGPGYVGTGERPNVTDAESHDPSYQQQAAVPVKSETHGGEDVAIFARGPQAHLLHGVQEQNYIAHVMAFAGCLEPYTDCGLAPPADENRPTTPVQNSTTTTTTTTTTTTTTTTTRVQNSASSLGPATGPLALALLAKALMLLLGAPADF", "experiment": "Increase in ALP activity in rat primary osteoblast cells at 0.1 to 10 uM after 7 days", "format": "cell-based"}, "Osteoblast [11]": {"tested_on": "Osteoblast", "experiment": "Increase in osteopontin mRNA levels in rat primary osteoblast cells at 1 uM after 72 hrs by RT-PCR", "format": "functional, cell-based", "outline": "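Cells treated with 1 μm for 72 h; osteocalcin and osteopontin mRNA by RT-PCR, 30 cycles (95/52/72 °C, 1 min each), ethidium bromide–stained agarose gels; repeated at least twice from at least two cDNA preparations.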"}, "Osteoblast [12]": {"tested_on": "Osteoblast", "experiment": "Increase in BMP2 mRNA levels in rat primary osteoblast cells at 1 uM by RT-PCR method", "format": "functional, cell-based", "outline": "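Cells treated with 1 μm for 48 h; BMP-2 mRNA measured by quantitative real-time RT-PCR (SYBR Green, 0.5 μm each primer, 4 mm MgCl2, fluorescence read at 82 °C) and normalized.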"}, "Osteoblast [13]": {"tested_on": "Osteoblast", "experiment": "Effect on fibronectin 1 gene expression in rat primary osteoblast cells assessed as expression ratio of treated to untreated control by microarray analysis", "format": "functional"}, "Osteoblast [14]": {"tested_on": "Osteoblast", "experiment": "Increase in bone morphogenetic protein 2 gene expression in rat primary osteoblast cells assessed as expression ratio of treated to untreated control by microarray analysis", "format": "functional", "outline": "as §2"}, "Osteoblast [15]": {"tested_on": "Osteoblast", "experiment": "Effect on bone morphogenetic protein receptor 1B gene expression in rat primary osteoblast cells assessed as expression ratio of treated to untreated control by microarray analysis", "format": "functional"}, "Osteoblast [16]": {"tested_on": "Osteoblast", "experiment": "Effect on procollagen 4 alpha 2 gene expression in rat primary osteoblast cells assessed as expression ratio of treated to untreated control by microarray analysis", "format": "functional", "outline": "as §1"}, "Osteoblast [17]": {"tested_on": "Osteoblast", "experiment": "Effect on integrin alpha V gene expression in rat primary osteoblast cells assessed as expression ratio of treated to untreated control by microarray analysis", "format": "functional", "outline": "as §1"}, "Osteoblast [18]": {"tested_on": "Osteoblast", "experiment": "Effect on matrix metalloprotease 9 gene expression in rat primary osteoblast cells assessed as expression ratio of treated to untreated control by microarray analysis", "format": "functional", "outline": "as §1"}, "MC3T3-E1 [19]": {"tested_on": "MC3T3-E1", "experiment": "Inhibition of antiapoptotic activity in mouse MC3T3-E1 cells at 1 uM after 48 hrs in presence of noggin", "format": "functional, cell-based"}},
  "note": "The source made the active and inactive calls. The rule behind the calls is not given here.",
  "data": [
    {"smiles": "Oc1ccc(/C=C/c2cc(O)cc(O)c2)cc1", "note": "[RESVERATROL]", "values": [
      {"measurement": "Activity", "setting": "Osteoblast [1]", "result": "Active"},
      {"measurement": "Activity", "setting": "MC3T3-E1 [2]", "result": "Dose-dependent effect"},
      {"measurement": "Ratio", "setting": "Osteoblast [3]", "result": 2.56},
      {"measurement": "Ratio", "setting": "Osteoblast [4]", "result": 0.46},
      {"measurement": "Activity", "setting": "[5]", "result": "Active"},
      {"measurement": "Activity", "setting": "[6]", "result": "Active"},
      {"measurement": "Activity", "setting": "[7]", "result": "Active"},
      {"measurement": "Ratio", "setting": "Osteoblast [8]", "result": 0.65},
      {"measurement": "Activity", "setting": "[9]", "result": "Active"},
      {"measurement": "Activity", "setting": "MCF7", "result": "Active"},
      {"measurement": "Activity", "setting": "[10]", "result": "Active"},
      {"measurement": "Activity", "setting": "Osteoblast [11]", "result": "Active"},
      {"measurement": "Activity", "setting": "Osteoblast [12]", "result": "Active"},
      {"measurement": "Ratio", "setting": "Osteoblast [13]", "result": 8.76},
      {"measurement": "Ratio", "setting": "Osteoblast [14]", "result": 12.75},
      {"measurement": "Ratio", "setting": "Osteoblast [15]", "result": 2.63},
      {"measurement": "Ratio", "setting": "Osteoblast [16]", "result": 4.48},
      {"measurement": "Ratio", "setting": "Osteoblast [17]", "result": 4.64},
      {"measurement": "Ratio", "setting": "Osteoblast [18]", "result": 0.43},
      {"measurement": "Activity", "setting": "MC3T3-E1 [19]", "result": "Active"}
    ]}
  ]
}
